Reference: ChEMBL document CHEMBL1157613, “Salicylic acid based small molecule inhibitor for the oncogenic Src homology-2 domain containing protein tyrosine phosphatase-2 (SHP2)” (J Med Chem, 2010)
The source made the active and inactive calls. The rule behind the calls is not given here.

Tests used:
Mus musculus [1] = species on record: Mus musculus; assay: Antiproliferative activity against GM-CSF-stimulated C57/BL6 mouse low density BM-MNC expressing SHP2 E76K mutant assessed as inhibition of hyperproliferation at 10 uM after 16 hrs by [3H]thymidine incorporation assay; type: functional; conditions: C57Bl/6
Procedure, shortened: (§1)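 Marrow low-density mononuclear cells from C57Bl/6 mice (Ficoll), prestimulated 24 h with SCF, G-CSF, Tpo (100 ng/mL), retrovirally transduced 48 h with wild-type SHP2, D61Y or E76K, EGFP-sorted. Starved 4 h in 0.2% BSA; 5 × 10^4 cells cultured 16 h in GM-CSF 0-1 ng/mL ± 10 μM compound, then pulsed with 1.0 μCi [3H]thymidine for 6-8 h; counts per minute; n = 3.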

[2] = target: Receptor-type tyrosine-protein phosphatase F (Homo sapiens, UniProt P10586); assay: Inhibition of LAR expressed in Escherichia coli assessed as inhibition of p-nitrophenyl phosphate hydrolysis at pH 7 by spectrophotometry
Chain of Receptor-type tyrosine-protein phosphatase F (P10586 whole entry): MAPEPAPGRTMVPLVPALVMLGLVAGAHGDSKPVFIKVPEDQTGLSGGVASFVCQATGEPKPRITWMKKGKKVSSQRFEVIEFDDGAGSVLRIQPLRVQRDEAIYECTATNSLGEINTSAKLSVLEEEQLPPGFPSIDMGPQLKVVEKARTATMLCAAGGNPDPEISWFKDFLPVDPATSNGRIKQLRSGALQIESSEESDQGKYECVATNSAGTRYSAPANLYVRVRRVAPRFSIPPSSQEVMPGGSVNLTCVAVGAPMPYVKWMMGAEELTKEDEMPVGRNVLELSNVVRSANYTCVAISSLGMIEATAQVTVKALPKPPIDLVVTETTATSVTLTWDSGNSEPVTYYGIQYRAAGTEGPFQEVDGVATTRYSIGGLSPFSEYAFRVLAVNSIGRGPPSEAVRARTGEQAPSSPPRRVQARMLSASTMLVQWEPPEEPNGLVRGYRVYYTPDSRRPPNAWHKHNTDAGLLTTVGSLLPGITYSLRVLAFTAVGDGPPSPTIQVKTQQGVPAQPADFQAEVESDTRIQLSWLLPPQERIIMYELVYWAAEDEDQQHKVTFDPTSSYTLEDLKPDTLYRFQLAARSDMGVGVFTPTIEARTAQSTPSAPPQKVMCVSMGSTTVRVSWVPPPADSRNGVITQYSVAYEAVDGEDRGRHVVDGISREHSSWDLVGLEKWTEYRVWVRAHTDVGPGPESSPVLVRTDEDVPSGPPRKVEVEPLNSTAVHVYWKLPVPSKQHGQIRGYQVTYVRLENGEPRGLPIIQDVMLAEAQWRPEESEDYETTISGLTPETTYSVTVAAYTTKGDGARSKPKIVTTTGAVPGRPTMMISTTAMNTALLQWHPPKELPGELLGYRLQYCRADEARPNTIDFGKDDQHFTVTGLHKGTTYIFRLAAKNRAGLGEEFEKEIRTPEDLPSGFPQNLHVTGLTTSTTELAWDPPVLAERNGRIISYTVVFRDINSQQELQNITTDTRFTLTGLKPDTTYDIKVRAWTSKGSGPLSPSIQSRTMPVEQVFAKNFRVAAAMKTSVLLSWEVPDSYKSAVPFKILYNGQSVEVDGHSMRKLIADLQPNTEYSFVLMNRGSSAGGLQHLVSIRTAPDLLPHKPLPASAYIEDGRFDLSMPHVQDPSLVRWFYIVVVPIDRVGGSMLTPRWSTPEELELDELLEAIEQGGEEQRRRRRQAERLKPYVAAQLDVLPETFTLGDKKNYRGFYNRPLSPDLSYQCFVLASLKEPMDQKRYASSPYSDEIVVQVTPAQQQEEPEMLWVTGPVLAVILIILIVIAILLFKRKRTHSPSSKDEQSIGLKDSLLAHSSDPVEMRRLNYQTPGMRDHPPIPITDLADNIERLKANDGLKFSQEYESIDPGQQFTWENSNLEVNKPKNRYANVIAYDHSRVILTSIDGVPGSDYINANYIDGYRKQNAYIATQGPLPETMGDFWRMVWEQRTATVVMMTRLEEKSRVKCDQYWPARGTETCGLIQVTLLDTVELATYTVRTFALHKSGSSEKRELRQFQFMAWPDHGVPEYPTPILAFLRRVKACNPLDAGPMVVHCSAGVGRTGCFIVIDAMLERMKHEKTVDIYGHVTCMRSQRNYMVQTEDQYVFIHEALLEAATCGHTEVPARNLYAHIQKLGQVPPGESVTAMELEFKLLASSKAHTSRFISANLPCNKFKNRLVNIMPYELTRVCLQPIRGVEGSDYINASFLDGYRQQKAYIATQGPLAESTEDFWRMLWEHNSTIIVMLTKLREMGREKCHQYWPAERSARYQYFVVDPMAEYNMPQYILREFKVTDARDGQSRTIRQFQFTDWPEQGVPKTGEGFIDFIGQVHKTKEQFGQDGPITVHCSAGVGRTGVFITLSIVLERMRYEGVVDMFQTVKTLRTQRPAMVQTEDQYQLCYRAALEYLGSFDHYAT

[3] = target: Tyrosine-protein phosphatase non-receptor type 6 (Homo sapiens, UniProt P29350); assay: Inhibition of SHP1 expressed in Escherichia coli assessed as inhibition of p-nitrophenyl phosphate hydrolysis at pH 7 by spectrophotometry
Chain of Tyrosine-protein phosphatase non-receptor type 6 (P29350 whole entry): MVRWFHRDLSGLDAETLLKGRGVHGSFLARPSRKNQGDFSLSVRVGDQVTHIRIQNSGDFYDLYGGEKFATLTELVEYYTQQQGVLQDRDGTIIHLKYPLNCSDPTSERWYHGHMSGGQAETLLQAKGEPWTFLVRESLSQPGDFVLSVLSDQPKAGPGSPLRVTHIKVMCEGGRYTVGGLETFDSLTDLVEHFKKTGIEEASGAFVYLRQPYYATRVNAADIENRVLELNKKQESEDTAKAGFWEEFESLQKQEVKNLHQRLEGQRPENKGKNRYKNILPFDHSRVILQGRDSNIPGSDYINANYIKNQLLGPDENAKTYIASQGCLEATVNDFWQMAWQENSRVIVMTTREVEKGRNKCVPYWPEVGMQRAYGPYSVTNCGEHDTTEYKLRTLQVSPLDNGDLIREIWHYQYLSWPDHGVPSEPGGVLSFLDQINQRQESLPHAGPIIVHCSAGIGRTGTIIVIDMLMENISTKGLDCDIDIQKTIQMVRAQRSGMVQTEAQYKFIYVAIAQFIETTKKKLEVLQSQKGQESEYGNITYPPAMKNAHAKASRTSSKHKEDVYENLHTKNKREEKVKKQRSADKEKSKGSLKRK

Mus musculus [4] = species on record: Mus musculus; assay: Antiproliferative activity against GM-CSF-stimulated C57/BL6 mouse low density BM-MNC expressing SHP2 D61Y mutant assessed as inhibition of hyperproliferation at 10 uM after 16 hrs by [3H]thymidine incorporation assay; type: functional; conditions: C57Bl/6; procedure, shortened: as §1
[5] = target: T1, Tyrosine-protein phosphatase non-receptor type 11 (Mus musculus) (UniProt P35235); assay: Inhibition of SHP2-dependent ERK1/2 activation in EGF-stimulated mouse NIH/3T3 cells assessed as phosphorylated ERK1/2 level at 10 uM treated for 3 hrs before EGF challenge measured after 5 to 15 mins of EGF stimulation by immunoblot analysis; type: cell-based; conditions: NIH3T3
T1 sequence (whole entry): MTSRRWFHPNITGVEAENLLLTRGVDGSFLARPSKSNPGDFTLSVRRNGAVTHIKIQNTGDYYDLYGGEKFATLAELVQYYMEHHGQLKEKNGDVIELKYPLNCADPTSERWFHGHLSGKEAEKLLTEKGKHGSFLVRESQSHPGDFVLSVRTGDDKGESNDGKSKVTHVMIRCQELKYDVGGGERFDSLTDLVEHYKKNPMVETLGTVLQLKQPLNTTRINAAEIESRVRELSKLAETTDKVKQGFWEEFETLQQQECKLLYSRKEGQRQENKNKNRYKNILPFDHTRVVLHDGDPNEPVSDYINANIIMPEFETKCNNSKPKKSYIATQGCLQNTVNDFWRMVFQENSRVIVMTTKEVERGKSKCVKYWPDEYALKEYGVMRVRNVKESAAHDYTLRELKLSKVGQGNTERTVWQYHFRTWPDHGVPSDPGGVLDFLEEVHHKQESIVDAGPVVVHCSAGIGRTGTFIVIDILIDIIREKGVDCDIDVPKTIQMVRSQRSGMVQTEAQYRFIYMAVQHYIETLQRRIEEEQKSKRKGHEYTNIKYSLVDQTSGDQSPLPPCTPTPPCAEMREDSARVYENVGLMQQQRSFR

[6] = target: Tyrosine-protein phosphatase non-receptor type 13 (Homo sapiens, UniProt Q12923); assay: Inhibition of FAP1 expressed in Escherichia coli assessed as inhibition of p-nitrophenyl phosphate hydrolysis at pH 7 by spectrophotometry
Chain of Tyrosine-protein phosphatase non-receptor type 13 (Q12923 whole entry): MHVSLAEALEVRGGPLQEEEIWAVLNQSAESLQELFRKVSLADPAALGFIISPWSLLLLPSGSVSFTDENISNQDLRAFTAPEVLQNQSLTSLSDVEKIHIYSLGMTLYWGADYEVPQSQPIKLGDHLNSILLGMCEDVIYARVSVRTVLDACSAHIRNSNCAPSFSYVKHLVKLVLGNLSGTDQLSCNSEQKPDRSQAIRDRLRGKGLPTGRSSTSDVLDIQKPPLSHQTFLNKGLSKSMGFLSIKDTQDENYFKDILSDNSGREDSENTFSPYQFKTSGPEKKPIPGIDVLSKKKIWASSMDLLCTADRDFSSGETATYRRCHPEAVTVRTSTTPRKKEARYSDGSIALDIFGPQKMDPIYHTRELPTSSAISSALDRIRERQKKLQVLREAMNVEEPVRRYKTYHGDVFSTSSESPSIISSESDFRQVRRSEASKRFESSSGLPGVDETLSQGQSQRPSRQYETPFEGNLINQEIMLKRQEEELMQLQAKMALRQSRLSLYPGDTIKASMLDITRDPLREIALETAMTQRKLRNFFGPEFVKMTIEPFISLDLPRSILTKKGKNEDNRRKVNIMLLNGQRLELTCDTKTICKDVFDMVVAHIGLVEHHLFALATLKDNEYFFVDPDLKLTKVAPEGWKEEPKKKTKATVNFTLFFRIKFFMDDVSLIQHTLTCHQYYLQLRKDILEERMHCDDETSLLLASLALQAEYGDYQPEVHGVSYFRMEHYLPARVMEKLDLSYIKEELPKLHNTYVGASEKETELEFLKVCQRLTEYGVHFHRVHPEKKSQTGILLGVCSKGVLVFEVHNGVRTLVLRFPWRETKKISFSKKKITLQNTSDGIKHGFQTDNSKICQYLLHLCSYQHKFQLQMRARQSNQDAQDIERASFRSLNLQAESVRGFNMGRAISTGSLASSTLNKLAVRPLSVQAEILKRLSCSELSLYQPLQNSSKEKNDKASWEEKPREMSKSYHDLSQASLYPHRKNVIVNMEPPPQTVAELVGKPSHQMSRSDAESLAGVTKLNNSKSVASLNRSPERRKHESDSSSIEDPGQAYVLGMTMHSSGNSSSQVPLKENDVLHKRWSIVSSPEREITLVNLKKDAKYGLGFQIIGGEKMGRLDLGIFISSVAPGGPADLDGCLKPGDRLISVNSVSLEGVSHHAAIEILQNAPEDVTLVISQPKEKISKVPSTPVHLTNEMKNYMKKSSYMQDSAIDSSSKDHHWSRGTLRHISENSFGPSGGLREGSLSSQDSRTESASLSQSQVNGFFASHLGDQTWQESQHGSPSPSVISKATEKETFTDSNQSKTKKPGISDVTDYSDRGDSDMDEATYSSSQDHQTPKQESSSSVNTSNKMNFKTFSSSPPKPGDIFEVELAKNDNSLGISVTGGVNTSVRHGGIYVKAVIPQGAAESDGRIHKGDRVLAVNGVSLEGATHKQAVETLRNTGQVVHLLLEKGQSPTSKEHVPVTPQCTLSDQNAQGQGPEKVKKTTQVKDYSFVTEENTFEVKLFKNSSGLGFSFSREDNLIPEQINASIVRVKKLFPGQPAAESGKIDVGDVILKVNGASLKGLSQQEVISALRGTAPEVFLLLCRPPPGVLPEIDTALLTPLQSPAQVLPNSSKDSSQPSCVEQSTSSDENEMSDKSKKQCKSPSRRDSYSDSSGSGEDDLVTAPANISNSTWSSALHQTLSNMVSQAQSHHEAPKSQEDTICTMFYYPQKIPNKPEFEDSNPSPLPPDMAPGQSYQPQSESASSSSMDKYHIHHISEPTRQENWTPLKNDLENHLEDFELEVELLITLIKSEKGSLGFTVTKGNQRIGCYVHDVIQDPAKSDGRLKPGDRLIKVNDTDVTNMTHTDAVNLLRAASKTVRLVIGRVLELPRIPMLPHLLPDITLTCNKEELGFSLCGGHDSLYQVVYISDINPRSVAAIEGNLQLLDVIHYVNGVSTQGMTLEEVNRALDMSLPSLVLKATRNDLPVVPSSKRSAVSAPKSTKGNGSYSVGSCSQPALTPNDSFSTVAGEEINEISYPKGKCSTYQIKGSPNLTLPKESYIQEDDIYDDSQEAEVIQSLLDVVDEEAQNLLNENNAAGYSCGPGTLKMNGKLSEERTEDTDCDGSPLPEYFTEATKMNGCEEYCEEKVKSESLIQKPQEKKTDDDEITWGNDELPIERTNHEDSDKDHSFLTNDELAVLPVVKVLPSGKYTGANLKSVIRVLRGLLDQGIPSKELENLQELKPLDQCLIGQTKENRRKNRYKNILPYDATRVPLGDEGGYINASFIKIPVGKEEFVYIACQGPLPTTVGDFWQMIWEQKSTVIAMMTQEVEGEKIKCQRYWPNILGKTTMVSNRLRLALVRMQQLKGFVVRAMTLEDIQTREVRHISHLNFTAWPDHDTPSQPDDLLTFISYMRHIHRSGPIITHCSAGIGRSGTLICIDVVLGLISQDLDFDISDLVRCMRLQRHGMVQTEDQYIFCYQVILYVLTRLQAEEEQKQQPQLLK

[7] = target: T2, Low molecular weight phosphotyrosine protein phosphatase (Homo sapiens, UniProt P24666); assay: Inhibition of LMWPTP expressed in Escherichia coli assessed as inhibition of p-nitrophenyl phosphate hydrolysis at pH 7 by spectrophotometry
T2 sequence (P24666 whole entry): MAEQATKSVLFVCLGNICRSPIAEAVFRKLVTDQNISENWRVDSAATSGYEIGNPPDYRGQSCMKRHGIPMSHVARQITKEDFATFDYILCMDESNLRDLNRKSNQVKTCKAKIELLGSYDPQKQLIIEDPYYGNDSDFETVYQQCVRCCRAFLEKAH

[8] = target: T3, Tyrosine-protein phosphatase non-receptor type 7 (Homo sapiens, UniProt P35236); assay: Inhibition of HePTP expressed in Escherichia coli assessed as inhibition of p-nitrophenyl phosphate hydrolysis at pH 7 by spectrophotometry
T3 sequence (P35236 whole entry): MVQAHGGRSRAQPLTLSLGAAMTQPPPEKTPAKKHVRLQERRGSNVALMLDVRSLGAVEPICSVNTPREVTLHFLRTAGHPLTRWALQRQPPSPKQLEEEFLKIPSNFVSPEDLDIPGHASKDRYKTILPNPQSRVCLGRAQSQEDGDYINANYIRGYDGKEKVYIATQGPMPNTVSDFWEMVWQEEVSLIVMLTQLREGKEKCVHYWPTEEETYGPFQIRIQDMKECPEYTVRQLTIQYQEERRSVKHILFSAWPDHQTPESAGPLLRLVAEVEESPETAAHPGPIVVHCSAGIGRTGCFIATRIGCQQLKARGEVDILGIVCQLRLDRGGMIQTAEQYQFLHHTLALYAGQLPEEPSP

IC50 [2]: > 50 µM | IC50 [3]: 15.7 µM | inhibition [5]: inactive | IC50 [6]: 20.3 µM | IC50 [7]: 31.1 µM | IC50 [8]: > 50 µM
SMILES: Cn1c(-c2ccccc2)c(-c2cn(CCC(=O)Nc3ccc(-c4ccccc4)cc3)nn2)c2cc(C(=O)O)c(O)cc21
Activity (Mus musculus [1]): Active | Activity (Mus musculus [4]): Active
